In ChEMBL document CHEMBL4673298, “Exploration of Structure-Activity Relationship of Aromatic Aldehydes Bearing Pyridinylmethoxy-Methyl Esters as Novel Antisickling Agents” (J Med Chem, 2020):
Calls of active or inactive are those of the source. No cut-off for these calls is given here.

How the values were obtained:
[1] = Inhibition of sickling in sickle cell RBCs from blood isolated from patient with homozygous SS at 2 mM under hypoxic conditions incubated for 2 hrs; format: functional; details: Homo sapiens, Erythrocyte
How it was run: (§1)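 SS blood, hematocrit 20%, preincubated under air with compound (0.5, 1, 2 mM) for 1 h at 37 °C, then 2 h hypoxia (2.5% O2/97.5% N2) at 37 °C. Aliquots are fixed in 2% glutaraldehyde without air exposure. Cell morphology is scored from bright-field images at 40×. Three biological replicates, mean ± SD.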

Red blood cell [2] = assay: Binding affinity to Hemoglobin in sickle cell RBCs from blood isolated from patient with homozygous SS assessed as increase in Hb affinity for oxygen under hypoxic conditions incubated for 2 hrs by oxygen equilibrium curve study; format: tissue-based; details: Homo sapiens
How it was run: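 SS blood, hematocrit 20%, incubated under air with compound (0.5, 1, 2 mM) at 37 °C for 1 h, then hypoxic (2.5% O2/97.5% N2) at 37 °C for 2 h. Cells are washed in PBS and hemolyzed hypotonically. Lysate in 0.1 M potassium phosphate pH 7.0 is run by Hemox analysis for P50. ΔP50 is given as percent of DMSO control. Three biological replicates, mean ± SD.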

Homo sapiens [3] = species: Homo sapiens; assay: Binding affinity to Hemoglobin in normal human whole blood assessed as increase in Hb affinity for oxygen at 2 mM incubated for 24 hrs by oxygen equilibrium curve study; format: tissue-based
How it was run: (§2)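 Normal human whole blood, hematocrit 30%, incubated with or without compound in DMSO (0.5, 1.0 or 2.0 mM; 2 mM for the time course) at 37 °C. The blood is tonometered about 7 min at 37 °C against gas with 0.804, 2.935 and 5.528% O2 (6, 20, 40 mmHg). sO2 and pO2 are read on a blood gas analyzer. ΔP50% is taken relative to no compound. Time course sampled at 1, 2, 4, 8, 12, 24 h.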

Red blood cell [4] = assay: Binding affinity to Hemoglobin in sickle cell RBCs from blood isolated from patient with homozygous SS assessed as increase in hemoglobin modification under hypoxic conditions incubated for 2 hrs […]; format: tissue-based; details: Homo sapiens
How it was run: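 SS blood, hematocrit 20%, incubated under air with compound (0.5, 1, 2 mM) at 37 °C for 1 h, then hypoxic (2.5% O2/97.5% N2) at 37 °C for 2 h. Cells are washed and hemolyzed. Lysate is run on weak cation-exchange HPLC to quantify Hb adduct (modified Hb). Three biological replicates, mean ± SD.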

Erythrocyte = assay: Inhibition of sickling in sickle cell RBCs from blood isolated from patient with homozygous SS under hypoxic conditions incubated for 2 hrs; format: functional, tissue-based; details: Homo sapiens; how it was run: as §1
Homo sapiens [5] = species: Homo sapiens; assay: Binding affinity to Hemoglobin in normal human whole blood assessed as increase in Hb affinity for oxygen at 2 mM incubated for 1 to 24 hrs by oxygen equilibrium curve study; format: tissue-based; details: time 1-24 hrs; how it was run: as §2

Row | Structure (SMILES) | inhibition at 2000 µM [1] [%] | Activity (Red blood cell [2]) | Activity (Homo sapiens [3]) | Activity (Red blood cell [4]) | inhibition (Erythrocyte) | Activity (Homo sapiens [5]) [%]
1 | COC(=O)c1ccnc(COc2ccc(OC)cc2C=O)c1 | > 90 | Dose-dependent effect | Active | Dose-dependent effect | Dose-dependent effect | 
2 | COc1cc(C=O)ccc1O |  |  |  |  |  | 21
